Data as given in ChEMBL document CHEMBL1125520, “Improved brain delivery of AZT using a glycosyl phosphotriester prodrug” (1992).

How the values were obtained:
Mus musculus [1] = species: Mus musculus; test: In Vitro detection by Gray and Whittaker method for % of internalization by comparing with external nucleoside of 2000 nM/g; type: functional
Method in brief: (§1)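 Crude synaptosomes from three mouse brains were prepared by Gray–Whittaker homogenization in 10% sucrose buffered with 5 mM Tris-HCl, pH 7.4. The 7000g pellet was resuspended and incubated with each nucleoside at 3 mM for 15 min at 37 °C, stopped by cold 10-fold dilution and washed twice. Internal nucleoside was extracted in acetonitrile–water (3:1) and measured by HPLC.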

Mus musculus [2] = species: Mus musculus; test: Concentration of external nucleoside in mouse brain; type: functional
Method in brief: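 Male Swiss mice (6 weeks, 18–20 g) dosed by oral gavage in saline vehicle at 20 mg/kg AZT or molar equivalent (3 mM, 1.5 µmol/mouse). Brains taken 0.5–48 h post-dose, homogenized in acetonitrile–water 3:1, centrifuged, lyophilized and filtered. Analysed by column-switching C18 HPLC with diode-array detection against spiked standards and vehicle controls. Three mice per time point, triplicates; not recovery-corrected.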

Mus musculus [3] = species: Mus musculus; test: In Vitro detection by Gray and Whittaker method for the total internal nucleoside; type: functional; method in brief: as §1
Mus musculus [4] = test: In Vivo detection in Mice plasma after oral administration of 20 mg/kg detected in the form of AZT after 8 hr; type: functional, organism-based; parameters: dose 20 mg/kg
Mus musculus [5] = test: In Vivo detection in Mice plasma after oral administration of 20 mg/kg detected in the form of AZT 5`-P after 0.5 hr; type: functional, organism-based; parameters: dose 20 mg/kg
Mus musculus [6] = test: In Vivo detection in Mice plasma after oral administration of 20 mg/kg detected in the form of AZT 5`-P after 24 hr; type: functional, organism-based; parameters: dose 20 mg/kg
Mus musculus [7] = test: In Vivo detection in Mice plasma after oral administration of 20 mg/kg detected in the form of AZT 5`-P after 2 hr; type: functional, organism-based; parameters: dose 20 mg/kg
Mus musculus [8] = test: In Vivo detection in Mice plasma after oral administration of 20 mg/kg detected in the form of AZT 5`-P after 48 hr; type: functional, organism-based; parameters: dose 20 mg/kg
Mus musculus [9] = test: In Vivo detection in Mice plasma after oral administration of 20 mg/kg detected in the form of AZT 5`-P after 4 hr; type: functional, organism-based; parameters: dose 20 mg/kg
Mus musculus [10] = test: In Vivo detection in Mice plasma after oral administration of 20 mg/kg detected in the form of AZT 5`-P after 8 hr; type: functional, organism-based; parameters: dose 20 mg/kg
Mus musculus [11] = test: In Vivo detection in Mice plasma after oral administration of 20 mg/kg detected in the form of AZT after 0.5 hr; type: functional, organism-based; parameters: dose 20 mg/kg
Mus musculus [12] = test: In Vivo detection in Mice plasma after oral administration of 20 mg/kg detected in the form of AZT after 1 hr; type: functional, organism-based; parameters: dose 20 mg/kg
Mus musculus [13] = test: In Vivo detection in Mice plasma after oral administration of 20 mg/kg detected in the form of AZT after 24 hr; type: functional, organism-based; parameters: dose 20 mg/kg
Mus musculus [14] = test: In Vivo detection in Mice plasma after oral administration of 20 mg/kg detected in the form of AZT after 2 hr; type: functional, organism-based; parameters: dose 20 mg/kg
Mus musculus [15] = test: In Vivo detection in Mice plasma after oral administration of 20 mg/kg detected in the form of AZT after 48 hr; type: functional, organism-based; parameters: dose 20 mg/kg
Mus musculus [16] = test: In Vivo detection in Mice plasma after oral administration of 20 mg/kg detected in the form of AZT after 4 hr; type: functional, organism-based; parameters: dose 20 mg/kg
Mus musculus [17] = test: In Vivo detection of total AZT in Mice plasma after oral administration of 20 mg/kg after 0.5 hr; type: functional, organism-based; parameters: dose 20 mg/kg
Method in brief: (§2)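 Male Swiss mice (18–20 g, six weeks old) given the test substance or vehicle ([…]) by gavage as a 3 mM solution (1.5 µmol/mouse). Aortic blood was collected into heparinized tubes at 0.5–48 h and centrifuged at 13000g for 10 min. Plasma was stored at -22 °C and analysed by HPLC. Three mice were used per time point, in triplicate. Values were not corrected for recovery.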

Mus musculus [18] = test: In Vivo detection of total AZT in Mice plasma after oral administration of 20 mg/kg after 1 hr; type: functional, organism-based; parameters: dose 20 mg/kg; method in brief: as §2
Mus musculus [19] = test: In Vivo detection of total AZT in Mice plasma after oral administration of 20 mg/kg after 24 hr; type: functional, organism-based; parameters: dose 20 mg/kg; method in brief: as §2
Mus musculus [20] = test: In Vivo detection of total AZT in Mice plasma after oral administration of 20 mg/kg after 2 hr; type: functional, organism-based; parameters: dose 20 mg/kg; method in brief: as §2
Mus musculus [21] = test: In Vivo detection of total AZT in Mice plasma after oral administration of 20 mg/kg after 48 hr; type: functional, organism-based; parameters: dose 20 mg/kg; method in brief: as §2
Mus musculus [22] = test: In Vivo detection of total AZT in Mice plasma after oral administration of 20 mg/kg after 4 hr; type: functional, organism-based; parameters: dose 20 mg/kg; method in brief: as §2
Mus musculus [23] = test: In Vivo detection of total AZT in Mice plasma after oral administration of 20 mg/kg after 8 hr; type: functional, organism-based; parameters: dose 20 mg/kg; method in brief: as §2
Mus musculus [24] = test: In Vivo detection in Mice plasma after oral administration of 20 mg/kg detected in the form of AZT 5`-P after 1 hr; type: functional, organism-based; parameters: dose 20 mg/kg

With `Cc1cn([C@H]2C[C@H](N=[N+]=[N-])[C@@H](COP(=O)(O)O)O2)c(=O)[nH]c1=O` [AZIDOTHYMIDINE MONOPHOSPHATE] the Internalisation (Mus musculus [1]) was 0.06%, the External nucleoside (Mus musculus [2]) was 2000 nM/g and the Brain content (Mus musculus [3]) was 1.1 nM/g.
`Cc1cn([C@H]2C[C@H](N=[N+]=[N-])[C@@H](CO)O2)c(=O)[nH]c1=O` [ZIDOVUDINE] gave an Internalisation (Mus musculus [1]) of 0.03%, a Plasma content (Mus musculus [4]) of 0 nM ml-1 and a Plasma content (Mus musculus [5]) of 21.7 nM ml-1. For the same compound, the Plasma content (Mus musculus [6]) was 0 nM ml-1, the Plasma content (Mus musculus [7]) was 13.1 nM ml-1 and the Plasma content (Mus musculus [8]) was 0 nM ml-1. For the same compound, the Plasma content (Mus musculus [9]) was 0 nM ml-1, the Plasma content (Mus musculus [10]) was 0 nM ml-1 and the Plasma content (Mus musculus [11]) was 26.6 nM ml-1. The Plasma content (Mus musculus [12]) was 15.7 nM ml-1, the Plasma content (Mus musculus [13]) was 0 nM ml-1 and the Plasma content (Mus musculus [14]) was 6 nM ml-1. It also gave a Plasma content (Mus musculus [15]) of 0 nM ml-1, a Plasma content (Mus musculus [16]) of 4.4 nM ml-1 and a Plasma content (Mus musculus [17]) of 48.3 nM ml-1. The Plasma content (Mus musculus [18]) was 43.2 nM ml-1, the Plasma content (Mus musculus [19]) was 0 nM ml-1 and the Plasma content (Mus musculus [20]) was 19.1 nM ml-1. The Plasma content (Mus musculus [21]) was 0 nM ml-1, the Plasma content (Mus musculus [22]) was 4.4 nM ml-1 and the Plasma content (Mus musculus [23]) was 0 nM ml-1. It also gave a Plasma content (Mus musculus [24]) of 27.5 nM ml-1.
